Data published in ChEMBL document CHEMBL1156256, “Poly(ethylene glycol) (PEG-400) as an alternative reaction solvent for the synthesis of some new 1-(4-(4'-chlorophenyl)-2-thiazolyl)-3-aryl-5-(2-butyl-4-chloro-1H-imidazol-5yl)-2-pyrazolines and their in vitro antimicrobial evaluation” (2010).
Values after ≈ are worked out from the molar mass of the structure shown.

Columns and labels:
Salmonella enterica = assay: Antibacterial activity against Salmonella typhi MTCC 98 after 24 hrs by agar diffusion method; format: functional, Salmonella enterica subsp. enterica serovar Typhi; conditions: for MIC: Salmonella enterica, MTCC 98, 24 h
Procedure, shortened: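 NCCLS agar diffusion. Strain kept on nutrient agar slant at 37 ± 0.5 °C for 24 h. Nutrient agar plates seeded with 0.1 mL of a 10⁵ CFU/mL suspension in sterile 0.85% saline. Plates incubated at 37 ± 0.5 °C for 24 h. Read-out: zone of inhibition (mm) and MIC.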

Trichoderma viride = assay: Antifungal activity against Trichoderma viride MTCC 167 after 24 to 48 hrs by agar diffusion method; format: functional; conditions: for MIC: Trichoderma viride, MTCC 167
Procedure, shortened: (§1)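 Fungi grown on potato dextrose agar slants at 27 ± 0.2 °C for 24–48 h until sporulation. Spores suspended in sterile water with 1% Tween-80 and counted by haemocytometer (10⁶ CFU/mL). 0.1 mL spread on 2% agar PDA plates and held at 27 °C for 12 h. Wells then received 0.1 mL of compound at graded concentrations for MIC. Plates refrigerated 20 min for diffusion, then incubated at 27 ± 0.2 °C for […]. Zone read in mm. 1% DMSO used as control.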

Staphylococcus aureus = assay: Antibacterial activity against Staphylococcus aureus MTCC 96 after 24 hrs by agar diffusion method; format: functional; conditions: for MIC: Staphylococcus aureus, MTCC 96, 24 h
Procedure, shortened: (§2)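 Agar well diffusion following NCCLS. Bacteria kept on nutrient agar slants at 37 ± 0.5 °C for 24 h. Nutrient agar plates seeded with 0.1 mL of culture suspension in 0.85% sterile saline (10⁵ CFU/mL). Plates incubated at 37 ± 0.5 °C for 24 h. Zone of inhibition recorded in mm, and MIC noted. 1% DMSO used as control.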

Fusarium verticillioides = assay: Antifungal activity against Fusarium moniliforme MTCC 156 after 24 to 48 hrs by agar diffusion method; format: functional; conditions: for MIC: Fusarium verticillioides, MTCC 156; procedure, shortened: as §1
Candida albicans = assay: Antifungal activity against Candida albicans MTCC 183 after 24 to 48 hrs by agar diffusion method; format: functional; conditions: for MIC: Candida albicans, MTCC 183; procedure, shortened: as §1
Escherichia coli = assay: Antibacterial activity against Escherichia coli MTCC 2939 after 24 hrs by agar diffusion method; format: functional; conditions: for MIC: Escherichia coli, MTCC 2939, 24 h; procedure, shortened: as §2
Bacillus subtilis = assay: Antibacterial activity against Bacillus subtilis MTCC 441 after 24 hrs by agar diffusion method; format: functional; conditions: for MIC: Bacillus subtilis, MTCC 441, 24 h; procedure, shortened: as §2
Penicillium chrysogenum = assay: Antifungal activity against Penicillium chrysogenum MTCC 160 after 24 to 48 hrs by agar diffusion method; format: functional; conditions: for MIC: Penicillium chrysogenum, MTCC 160; procedure, shortened: as §1
Aspergillus niger = assay: Antifungal activity against Aspergillus niger MTCC 281 after 24 to 48 hrs by agar diffusion method; format: functional; conditions: for MIC: Aspergillus niger, MTCC 281; procedure, shortened: as §1

Row | SMILES | inhibition zone (IZ) (Salmonella enterica) | MIC (Salmonella enterica) | inhibition zone (IZ) (Trichoderma viride) | MIC (Trichoderma viride) | inhibition zone (IZ) (Staphylococcus aureus) | MIC (Staphylococcus aureus) | inhibition zone (IZ) (Fusarium verticillioides) | MIC (Fusarium verticillioides) | inhibition zone (IZ) (Candida albicans) | MIC (Candida albicans) | inhibition zone (IZ) (Escherichia coli) | MIC (Escherichia coli) | inhibition zone (IZ) (Bacillus subtilis) | MIC (Bacillus subtilis) | inhibition zone (IZ) (Penicillium chrysogenum) | MIC (Penicillium chrysogenum) | inhibition zone (IZ) (Aspergillus niger) | MIC (Aspergillus niger)
1 | CCCCc1nc(Cl)c(C2CC(c3ccccc3O)=NN2c2nc(-c3ccc(Cl)cc3)cs2)[nH]1 (centres undefined) | 10 mm | 50 µg/mL (≈ 97.6 µM) | 16 mm | 25 µg/mL (≈ 48.8 µM) | 13 mm | 50 µg/mL (≈ 97.6 µM) | 13 mm | 25 µg/mL (≈ 48.8 µM) | 15 mm | 25 µg/mL (≈ 48.8 µM) | 15 mm | 50 µg/mL (≈ 97.6 µM) | 16 mm | 50 µg/mL (≈ 97.6 µM) | 14 mm | 25 µg/mL (≈ 48.8 µM) | 14 mm | 25 µg/mL (≈ 48.8 µM)
2 | CCCCc1nc(Cl)c(C2CC(c3cc(Cl)cc(I)c3O)=NN2c2nc(-c3ccc(Cl)cc3)cs2)[nH]1 (centres undefined) | 16 mm | 25 µg/mL (≈ 37.2 µM) | 16 mm | 25 µg/mL (≈ 37.2 µM) | 18 mm | 25 µg/mL (≈ 37.2 µM) | 12 mm | 25 µg/mL (≈ 37.2 µM) | 15 mm | 25 µg/mL (≈ 37.2 µM) | 20 mm | 25 µg/mL (≈ 37.2 µM) | 21 mm | 25 µg/mL (≈ 37.2 µM) | 14 mm | 25 µg/mL (≈ 37.2 µM) | 15 mm | 25 µg/mL (≈ 37.2 µM)
3 | CCCCc1nc(Cl)c(C2CC(c3ccc(Cl)cc3)=NN2c2nc(-c3ccc(Cl)cc3)cs2)[nH]1 (centres undefined) | 10 mm | 50 µg/mL (≈ 94.2 µM) | 11 mm | 50 µg/mL (≈ 94.2 µM) | 12 mm | 50 µg/mL (≈ 94.2 µM) | 11 mm | 50 µg/mL (≈ 94.2 µM) | 14 mm | 25 µg/mL (≈ 47.1 µM) | 16 mm | 25 µg/mL (≈ 47.1 µM) | 14 mm | 50 µg/mL (≈ 94.2 µM) | 10 mm | 50 µg/mL (≈ 94.2 µM) | 12 mm | 50 µg/mL (≈ 94.2 µM)
